Measured values published in EPA's CvTdb concentration-time database.
Several values for one entry are separate records, joined by “and”; a condition that tells them apart may be missing. Identical values can stand only once.

Assays:
Rat [1] = assay: concentration in brain after dosing; conditions: 1848 h; dosed: Perfluorooctane Sulfonate; 20 mg/kg; oral; Male; Harlan Sprague Dawley
Rat [2] = assay: concentration in kidney after dosing; conditions: 1848 h; dosed: Perfluorooctane Sulfonate; 20 mg/kg; oral; Female; F344
Rat [3] = assay: concentration in liver after dosing; conditions: 864 h; dosed: Perfluorooctane Sulfonate; 2 mg/kg; oral; Female; Harlan Sprague Dawley
Rat [4] = assay: concentration in kidney after dosing; conditions: 1848 h; dosed: Perfluorooctane Sulfonate; 20 mg/kg; oral; Male; Harlan Sprague Dawley
Rat [5] = assay: concentration in kidney after dosing; conditions: 3360 h; dosed: Perfluorooctane Sulfonate; 20 mg/kg; oral; Male; Harlan Sprague Dawley
Rat [6] = assay: concentration in kidney after dosing; conditions: 1848 h; dosed: Perfluorooctane Sulfonate; 2 mg/kg; oral; Female; Harlan Sprague Dawley
Rat [7] = assay: concentration in liver after dosing; conditions: 1848 h; dosed: Perfluorooctane Sulfonate; 2 mg/kg; oral; Female; Harlan Sprague Dawley
Rat [8] = assay: concentration in kidney after dosing; conditions: 1848 h; dosed: Perfluorooctane Sulfonate; 20 mg/kg; oral; Male; Harlan Sprague Dawley; remark: listed apart in the source
Rat [9] = assay: concentration in kidney after dosing; conditions: 6 h; dosed: Perfluorooctane Sulfonate; 20 mg/kg; oral; Female; F344
Rat [10] = assay: concentration in liver after dosing; conditions: 24 h; dosed: Perfluorooctane Sulfonate; 2 mg/kg; oral; Female; Harlan Sprague Dawley
Rat [11] = assay: concentration in plasma after dosing; conditions: dosed: Perfluorooctane Sulfonate, 2 mg/kg, oral, Female, Harlan Sprague Dawley
Rat [12] = assay: concentration in kidney after dosing; conditions: 0.5 h; dosed: Perfluorohexanoic Acid; 80 mg/kg; oral; Female; Harlan Sprague Dawley
Rat [13] = assay: concentration in plasma after dosing; conditions: dosed: Perfluorohexanoic Acid, 40 mg/kg, iv, Male, F344
Rat [14] = assay: concentration in kidney after dosing; conditions: 0.5 h; dosed: Perfluorohexanoic Acid; 80 mg/kg; oral; Male; Harlan Sprague Dawley
Rat [15] = assay: concentration in plasma after dosing; conditions: 1 h; dosed: Perfluorohexanoic Acid; 40 mg/kg; iv; Female; Harlan Sprague-Dawley
human = assay: concentration in expired air after dosing; conditions: dosed: trichloroethylene, 100 ppm, inhalation, duration: 4 hr, person
How it was run: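 Points were largely digitised from plot screenshots with WebPlotDigitizer or otherwise copied from tables, and they remain in the units each source reported. They come from published in vivo toxicokinetic studies and two structured collections. Sampling and analytical methods follow each source and were often not reported.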

Rat [16] = assay: concentration in plasma after dosing; conditions: 5 min; dosed: Gemfibrozil; 50 mg/kg; oral; Male; Sprague-Dawley
Rat [17] = assay: concentration in plasma after dosing; conditions: 24 h; dosed: Gemfibrozil; 50 mg/kg; oral; Male; Sprague-Dawley
Rat [18] = assay: concentration in plasma after dosing; conditions: 18 h; dosed: Gemfibrozil; 4.29 mg/kg; oral; Male; Sprague-Dawley
Rat [19] = assay: concentration in plasma after dosing; conditions: 2 h; dosed: Gemfibrozil; 50 mg/kg; oral; Male; Sprague-Dawley
Rat [20] = assay: concentration in plasma after dosing; conditions: 15 h; dosed: Gemfibrozil; 4.29 mg/kg; oral; Male; Sprague-Dawley
Rat [21] = assay: concentration in plasma after dosing; conditions: 10 h; dosed: Gemfibrozil; 4.29 mg/kg; oral; Male; Sprague-Dawley
Rat [22] = assay: concentration in plasma after dosing; conditions: 1.5 h; dosed: 2-Methyltetrahydrofuran; 40 mg/kg; iv; Male; Harlan Sprague Dawley
Rat [23] = assay: concentration in plasma after dosing; conditions: 4 h; dosed: 2-Methyltetrahydrofuran; 40 mg/kg; iv; Male; Harlan Sprague Dawley
Rat [24] = assay: concentration in plasma after dosing; conditions: 2 min; dosed: 2-Methyltetrahydrofuran; 40 mg/kg; iv; Male; Harlan Sprague Dawley
Rat [25] = assay: concentration in plasma after dosing; conditions: 0.75 h; dosed: 2-Methyltetrahydrofuran; 40 mg/kg; iv; Male; Harlan Sprague Dawley
Rat [26] = assay: concentration in liver after dosing; conditions: 0.5 h; dosed: Fluorotelomer alcohol 8+2; 80 mg/kg; oral; Female; Harlan Sprague Dawley
Rat [27] = assay: concentration in liver after dosing; conditions: 12 h; dosed: Fluorotelomer alcohol 8+2; 80 mg/kg; oral; Female; Harlan Sprague Dawley
Rat [28] = assay: concentration in plasma after dosing; conditions: dosed: 678-39-7, 40 mg/kg, iv, Female, Harlan Sprague-Dawley
Rat [29] = assay: concentration in brain after dosing; conditions: 12 h; dosed: Fluorotelomer alcohol 8+2; 24 mg/kg; oral; Male; Harlan Sprague Dawley
Rat [30] = assay: concentration in plasma after dosing; conditions: dosed: 678-39-7, 40 mg/kg, iv, Male, F344
Rat [31] = assay: concentration in brain after dosing; conditions: 0.5 h; dosed: Fluorotelomer alcohol 8+2; 80 mg/kg; oral; Female; Harlan Sprague Dawley
Rat [32] = assay: concentration in plasma after dosing; conditions: dosed: 678-39-7, 12 mg/kg, iv, Male, F344
Rat [33] = assay: concentration in kidney after dosing; conditions: 3 h; dosed: Fluorotelomer alcohol 8+2; 80 mg/kg; oral; Female; Harlan Sprague Dawley
Rat [34] = assay: concentration in kidney after dosing; conditions: 0.5 h; dosed: Fluorotelomer alcohol 8+2; 24 mg/kg; oral; Male; Harlan Sprague Dawley

O=S(=O)([O-])C(F)(F)C(F)(F)C(F)(F)C(F)(F)C(F)(F)C(F)(F)C(F)(F)C(F)(F)F [Perfluorooctane Sulfonate]
Conditions	concentration in brain [ng/g]	concentration in kidney [ng/g]	concentration in liver [ng/g]
Rat [1]	1320	–	–
Rat [2]	–	22700	–
Rat [3]	–	–	9930
Rat [4]	–	4810	–
Rat [5]	–	13900	–
Rat [6]	–	980	–
Rat [7]	–	–	6900
Rat [8]	–	10200	–
Rat [9]	–	152000	–
Rat [10]	–	–	30300

Rat [11]
Conditions	concentration in plasma [ng/mL]
5 min	27.5
192 h	3830
1200 h	1210

O=C(O)C(F)(F)C(F)(F)C(F)(F)C(F)(F)C(F)(F)F [Perfluorohexanoic Acid]
Conditions	concentration in kidney [ng/g]	concentration in plasma [ng/mL]
Rat [12]	46000	–
Rat [14]	69600	–
Rat [15]	–	1240

Rat [13]
Conditions	concentration in plasma [ng/mL]
3 h	1450
5 min	35700

ClC=C(Cl)Cl [trichloroethylene]
human
Conditions	concentration in expired air
0.1172 h	7.17 ppm
0.1972 h	5.83 ppm
0.3304 h	5.7 ppm
0.4637 h	4.83 ppm
0.9967 h	2.59 ppm
2.009 h	1.89 ppm
4.021 h	1.39 ppm
5.993 h	1.35 ppm
8.019 h	1.01 ppm
10.04 h	1.08 ppm
12.02 h	0.874 ppm
38 s	21.7 ppm
230 s	14.3 ppm and 10.8 ppm

Cc1ccc(C)c(OCCCC(C)(C)C(=O)O)c1 [Gemfibrozil]
Conditions	concentration in plasma [ng/mL]
Rat [16]	7230
Rat [17]	754
Rat [18]	287
Rat [19]	1970
Rat [20]	131
Rat [21]	189

CC1CCCO1 (stereo not drawn) [2-Methyltetrahydrofuran]
Conditions	concentration in plasma [ng/mL]
Rat [22]	11400
Rat [23]	312
Rat [24]	57400
Rat [25]	23700

O=C(O)CCC(F)(F)C(F)(F)C(F)(F)C(F)(F)C(F)(F)C(F)(F)C(F)(F)F [Fluorotelomer acid 7+3]
Conditions	concentration in brain [ng/g]	concentration in kidney [ng/g]	concentration in liver [ng/g]
Rat [26]	–	–	934
Rat [27]	–	–	5690
Rat [29]	129	–	–
Rat [31]	152	–	–
Rat [33]	–	5620	–
Rat [34]	–	198	–

Conditions	concentration in plasma [ng/mL]
Rat [28], 0.75 h	929
Rat [28], 12 h	368
Rat [30], 0.5 h	470
Rat [30], 9 h	2680
Rat [32], 1 h	601
Rat [32], 6 h	432
